Here are results for 18 compounds from ChEMBL document CHEMBL1131514, “A novel series of 6-methoxy-1H-benzotriazole-5-carboxamide derivatives with dual antiemetic and gastroprokinetic activities” (1998).

The structures appear in SMILES notation. Bounds are passed on as bounds.

Assay [1] relates to Canis familiaris. In words: Tested in vivo for effective dose required for suppression of apomorphine-induced emesis in dog […]. As to conditions: Canis lupus familiaris. The class given is functional.
Assay [2] has as its system Canis familiaris. Briefly: Antiemetic activity was evaluated in vivo by the suppression of apomorphine-induced emesis in dogs at oral dose of 1.0 mg/kg. The class given is functional, Canis lupus familiaris.
In the next assay the test system is Rattus norvegicus. In words: Compound was tested for its effect on the gastric emptying rate of phenol red semisolid meal through the stomach at oral dose of 3.0 mg/kg in rats. The class given is functional. In short, it runs like this: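 Rats dosed orally at 3.0 mg/kg, with a 0.5% tragacanth control group. Gastric emptying of a phenol red semisolid meal was measured and expressed as percentage enhancement relative to the control group mean. Significance was tested against control.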

The term ED50 denotes the midpoint of the dose-response relation. A high value points to a need for a large dose. On to `CCN1CCCCCCC(NC(=O)c2cc3[nH]nnc3cc2OC)C1` (stereo unspecified), for which, in the assay with Canis familiaris [1], the ED50 came to 0.1 mg/kg. For the same compound, in the assay with Canis familiaris [2], the Antiemetic activity is reported as 100%. Further, in the assay with Rattus norvegicus, the Gastric emptying stood at 46%.

In turn, `CCN1CCCCC(NC(=O)c2ccc3[nH]nnc3c2OC)C1` (stereo unspecified) showed an Antiemetic activity in the assay with Canis familiaris [2] of 50%. This compound displayed a Gastric emptying with Rattus norvegicus of 11%.

Compound `CCCn1nnc2cc(C(=O)NC3CCCCN(CC)C3)c(OC)cc21` (stereo unspecified) gave an Antiemetic activity in the assay with Canis familiaris [2] of 89%. In addition, in the assay with Rattus norvegicus, the Gastric emptying is on record as 29%.

As to `CCN1CCCC(NC(=O)c2cc3[nH]nnc3cc2OC)C1` (stereo unspecified), the Antiemetic activity in the assay on Canis familiaris [2] was determined as 31%.

On to `CCN1CCCCC(NC(=O)c2cc3nnn(C)c3cc2OC)C1` (stereo unspecified), for which the Antiemetic activity in the assay on Canis familiaris [2] came to 77%. Besides, in the assay on Rattus norvegicus, the Gastric emptying came out at 49%.

In the assay on Canis familiaris [1], `CCN1CCCCCC(NC(=O)c2cc3[nH]nnc3cc2OC)C1` (stereo unspecified) yielded a 50% effective dose (ED50) of 0.19 mg/kg. For the same compound, the Antiemetic activity with Canis familiaris [2] is 100%. Besides, the Gastric emptying with Rattus norvegicus is listed as 21%.

Regarding `CCN1CCCCC(NC(=O)c2cc3[nH]nnc3cc2OC)C1` (stereo unspecified), in the assay with Canis familiaris [1], the ED50 turned out to be 0.08 mg/kg. This compound also came in with an Antiemetic activity with Canis familiaris [2] of 100%. In the assay on Rattus norvegicus, this compound returned a Gastric emptying of 28%.

Consider `CCN1CCCCC(NC(=O)c2cc3nnn(CC)c3cc2OC)C1` (stereo unspecified), for which the Antiemetic activity with Canis familiaris [2] turned out to be 89%. In the assay on Rattus norvegicus, this compound gave a Gastric emptying of 31%.

In turn, `O=c1[nH]c2ccccc2n1CCCN1CCC(n2c(=O)[nH]c3cc(Cl)ccc32)CC1` [DOMPERIDONE] had an ED50 with Canis familiaris [1] of 0.02 mg/kg. In the assay on Canis familiaris [2], this compound showed an Antiemetic activity of 100%. In the assay with Rattus norvegicus, the Gastric emptying is on record as 0%.

Turning to `CCN1CCCCCCCC(NC(=O)c2cc3[nH]nnc3cc2OC)C1` (stereo unspecified), the Antiemetic activity with Canis familiaris [2] is on record as 22%. The same compound displayed a Gastric emptying in the assay on Rattus norvegicus of 31%.

In the assay on Canis familiaris [2], `CCOc1cc2[nH]nnc2cc1C(=O)NC1CCCCN(CC)C1` (stereo unspecified) displayed an Antiemetic activity of 15%. This compound returned a Gastric emptying in the assay on Rattus norvegicus of 18%.

In the case of `CCN1CCCCC(NC(=O)c2cc3nnn(C(C)C)c3cc2OC)C1` (stereo unspecified), the Antiemetic activity in the assay with Canis familiaris [2] came out at 94%. In the assay on Rattus norvegicus, this compound displayed a Gastric emptying of 16%.

Compound `CCN(CC)CCNC(=O)c1cc(Cl)c(N)cc1OC` [METOCLOPRAMIDE] returned an ED50 in the assay on Canis familiaris [1] of 0.45 mg/kg. This compound returned an Antiemetic activity in the assay on Canis familiaris [2] of 86%. The compound further came in with a Gastric emptying in the assay with Rattus norvegicus of 39%.

In the case of `COc1cc2[nH]nnc2cc1C(=O)NC1CCCCN(C)C1` (stereo unspecified), the Antiemetic activity with Canis familiaris [2] is recorded as 46%. The compound further yielded a Gastric emptying with Rattus norvegicus of 20%.

For `CCCN1CCCCC(NC(=O)c2cc3[nH]nnc3cc2OC)C1` (stereo unspecified), the Antiemetic activity with Canis familiaris [2] worked out at 63%. The Gastric emptying with Rattus norvegicus came out at 17%.

For the compound `CCN1CCCCC(NC(=O)c2cc3nnn(CC4CC4)c3cc2OC)C1` (stereo unspecified), the Antiemetic activity with Canis familiaris [2] came out at 74%. This compound also displayed a Gastric emptying in the assay with Rattus norvegicus of 34%.

`COc1cc2[nH]nnc2cc1C(=O)NC1CCCCN(C(C)C)C1` (stereo unspecified) returned an Antiemetic activity in the assay on Canis familiaris [2] of 15%. Further, in the assay with Rattus norvegicus, the Gastric emptying turned out to be 31%.

On to `CCOc1cc(N)c(Cl)cc1C(=O)NCC1CN(Cc2ccc(F)cc2)CCO1` (stereo unspecified) [MOSAPRIDE], for which the ED50 in the assay on Canis familiaris [1] was greater than 10 mg/kg. Moreover, in the assay on Canis familiaris [2], the Antiemetic activity is 8%. Further, the Gastric emptying with Rattus norvegicus worked out at 70%.
